# PLAP activator = activators of human placental alkaline phosphatase | P05187 | purified PLAP enzyme, luminescent substrate read-out; hits give high values | activation fold at 20 µM | 1.2% of 96,000 active; in the data active means activation fold above about 2
# Ecoli tolC = blocks growth of E. coli BW25113 tolC mutant; OD615; 2.2% of 65,000 active; growth inhibition, % at 10 µM (by protocol);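 active means growth inhibition at or above a cutoff equal to the mean over every tested compound plus 3 SD, cut at about 60% in these data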;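 further: growth measured after 20 h incubation at 37 °C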
#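 Material: E. coli BW25113 ΔtolC::kan, tolC deletion mutant strain. Measure: percent growth inhibition. Schedule: 37 °C, 20 h exposure. Doses: single-point testing at 10 µM. Signal: A615 absorbance measurement. Buffer or medium: kanamycin-containing LB broth (50 µg/mL).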
# E coli WT exp = blocks growth of wild type E. coli BW25113 | 0.15% of 98,000 active | OD600 absorbance | AID 710 | growth inhibition, % at 100 µM;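 active means growth inhibition above about 50% at one test dose, limit read from the data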;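 further: growth measured after 20 h incubation at 37 °C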
# HePTP inhibitor = blocks human HePTP tyrosine phosphatase; P35236; recombinant HePTP phosphatase activity, OD absorbance; inhibition, % at 20 µM; 0.64% of 110,000 active; in the data active means inhibition above about 50%;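 further: plate controls were vehicle for no effect and reference inhibitor for full effect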
# Target sequence (P35236 whole entry, looked up): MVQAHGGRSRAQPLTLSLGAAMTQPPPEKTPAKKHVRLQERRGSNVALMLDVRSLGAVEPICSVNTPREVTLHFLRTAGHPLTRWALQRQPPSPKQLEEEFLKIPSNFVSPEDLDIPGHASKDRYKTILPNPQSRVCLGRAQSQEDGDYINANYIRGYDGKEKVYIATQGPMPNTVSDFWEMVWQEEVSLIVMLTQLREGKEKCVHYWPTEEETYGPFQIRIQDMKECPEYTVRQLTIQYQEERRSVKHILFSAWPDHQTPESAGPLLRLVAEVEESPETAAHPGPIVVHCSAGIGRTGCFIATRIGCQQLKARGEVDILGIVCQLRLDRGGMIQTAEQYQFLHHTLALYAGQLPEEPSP
# AP ELISA ortho = orthogonal test for alternative complement pathway inhibitors; inhibition, % at 5 µM; Human serum alternative complement pathway, LPS-coated ELISA, C3 deposition; tested in compound mixtures; 0.08% of 62,000 active;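 active means inhibition above 30% in each of the two pooled mixtures holding the compound, so the lower value exceeds 30%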;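 further: 0% = serum in Mg-EGTA without compound and 100% = EDTA serum blank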
#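 Test system: human serum alternative complement pathway, C3 deposition on LPS-coated wells; also added: Plate-bound LPS; doses: 5 µM per compound in ten-compound mixtures; schedule: 1 h at 37 °C; detection: Anti-C3 ELISA, OD 450 nm; evaluation: percent inhibition of C3 deposition onto LPS; repeats: two pool placements per compound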
# The depositor's hits bear a star; . = no result shown. Sampled rows, rich in hits. Any-hit rate of the full collection: about 2.3%.
SMILES,PLAP activator,Ecoli tolC,E coli WT exp,HePTP inhibitor,AP ELISA ortho
COc1ccccc1-c1nnc(NC(=O)c2ccccc2F)o1,1,0.9,7.0,4.6,23.2
COc1cccc(/C=C2\SC(=S)N(NC(=O)c3ccc([N+](=O)[O-])cc3)C2=O)c1,.,.,.,-4.3,.
COCCCNc1oc(COc2ccc(Cl)cc2Cl)nc1C#N,1.5,49.5,11.0,8.9,-2.4
CN1C(=O)/C(=C\c2ccccc2OCc2ccc(Cl)cc2)SC1=S,.,.,.,0.8,.
Cc1ccc2c(c1)NC(=O)C(CC(=O)NCCCN1CCN(c3cc(Cl)ccc3C)CC1)O2 (centres undefined),1.6,71.2*,12.0,-3.3,-11.5
CC1CCN(C(=O)c2ccccc2NC(=O)c2ccco2)CC1,.,.,.,103.2*,.
COC(=O)/C=C1\S/C(=N/NC(=O)c2ccccc2)NC1=O,2.5*,.,-14.0,.,.
COc1ccc(NS(=O)(=O)c2ccc3c(c2)Cc2ccccc2-3)cn1,0.8,100.0*,-9.0,9.2,10.7
COc1ccc2nc(NC(=O)C3COc4ccccc4O3)sc2c1 (centres undefined),1.2,93.0*,-9.0,5.6,14.9
Cc1onc(-c2c(F)cccc2Cl)c1C(=O)NC1CCSC1=O (centres undefined),2.1*,.,1.0,.,.
CCCCCCOC(=O)c1ccc(NC(=O)c2cc(OC)c(OC)c(OC)c2Br)cc1,2*,.,-13.0,.,.
O=C(O)c1cc(-c2ccc(/C=N/n3cnnc3)o2)ccc1O,.,.,.,102.8*,.
Cc1nn(-c2ccccc2)c2c1C1(C(=O)N3c4c(cccc41)C(C)CC3(C)C)C(C#N)=C(N)O2 (centres undefined),1.6,.,3.0,.,.
O=C(Nc1ccc(Br)c(Cl)c1)c1ccco1,0.9,100.0*,5.0,-4.4,0.7
CC(c1nnc(SCC(=O)N2CC(=O)Nc3ccccc32)n1Cc1ccccc1)N(C)C (centres undefined),2*,.,7.0,.,.
COc1cccc(NC(=O)N2CCN(c3cccc(C)c3C)CC2)c1,0.9,71.8*,-6.0,-3.6,16.0
Cc1ccc(/C=C/C(=O)Nc2ccc3c(c2)OCO3)cc1,.,.,.,-5.5,.
COCCOC(=O)C(C#N)c1nc2ccccc2nc1N1CCCC1 (centres undefined),0.9,31.2,4.0,9.4,9.0
O=C(NCc1ccco1)c1sc(=S)n2c1[nH]c(=O)c1ccccc12,1.3,99.7*,11.0,20.2,15.0
Cc1ccc(C)c(N2CCN(C(=O)c3cc4sccc4n3C)CC2)c1,1.2,76.3*,-6.0,11.3,6.0
O=C1c2[nH]nc(-c3ccccc3O)c2C(c2cccc(Cl)c2)N1Cc1ccco1 (centres undefined),1.2,100.0*,-3.0,4.8,6.2
Cc1csc(NC(=O)c2nc3nc(C)cc(C)n3n2)n1,2.1*,0.6,10.0,-9.0,-15.1
CCCNC(=O)c1cn(CC)c2cc(N3CCN(C)CC3)c(F)cc2c1=O,1.5,.,100.0*,.,.
Cc1ccc(C)c(NC(=S)NNC(=O)c2ccco2)c1,2.5*,.,-6.0,.,.
CC(=O)c1ccc(NC(=O)c2ccc3c(c2)C(=O)N(N2C(=O)c4ccccc4C2=O)C3=O)cc1,.,.,.,-19.2,.
SMILES,PLAP activator,Ecoli tolC,E coli WT exp,HePTP inhibitor,AP ELISA ortho
NC(=O)c1cc2n(n1)C(C(F)(F)F)CC(c1ccc(Cl)cc1)N2 (centres undefined),.,.,.,2.8,.
c1ccc(CCN2CCN(c3ncnc4c3cnn4-c3ccccc3)CC2)cc1,1.4,65.7*,-23.0,12.2,0.8
O=C1NC(=S)N(c2ccc(Cl)cc2)C(=O)/C1=C\c1ccc(-c2cccc(C(=O)O)c2)o1,.,.,.,77.6*,.
CC1CC(Nc2ccccc2)c2ccccc2N1C(=O)c1ccc(Cl)c(Cl)c1 (centres undefined),.,.,.,9.9,.
COc1ccc(NS(=O)(=O)c2cccc([N+](=O)[O-])c2)c(OC)c1,.,.,.,-2.8,.
COc1cccc(Oc2cn[nH]c2-c2ccc(OC)cc2O)c1,2.2*,97.2*,20.0,0.0,9.7
CSCCC(NC(=O)c1ccccc1)C(=O)OCC(=O)Nc1cc(C)on1 (centres undefined),.,.,.,4.2,.
CN1C(=O)NC(c2cccc(O)c2)C(C(=O)c2cccs2)C1(O)C(F)(F)F (centres undefined),1,42.4,75.0*,0.2,7.2
CC(C)(C)c1cc(C=NN2CCN(Cc3ccccc3)CC2)cc(C(C)(C)C)c1O,.,.,.,-0.4,.
NC1=NC(c2ccc(F)cc2)n2c(nc3ccccc32)N1 (centres undefined),1.9,-3.2,4.0,5.5,16.3
CSc1nc2ccc(NS(=O)(=O)c3ccc4c(c3)OCCO4)cc2s1,1.2,100.0*,-10.0,0.9,5.5
O=C(c1ccc(COc2ccccc2Cl)o1)N1CCCC1,1.1,.,13.0,.,.
CC(C)(C)NC(=O)c1ccc(NC(=O)C(C)(C)C)cc1,.,.,.,-17.1,.
COc1ccc(C(=O)n2nc(-c3ccco3)nc2SC)cc1OC,1.2,-7.3,0.0,5.2,101.6*
CC(C)(C)CC(C)(C)NC(=O)c1ccc2nccnc2c1,.,.,.,-9.8,.
O=C1C(=Cc2ccc(I)o2)C(=O)c2ccccc21,.,.,.,78.2*,.
CCOCCOC(=O)C1=C(C)NC2=C(C(=O)CCC2)C1c1cccc(OC)c1OC (centres undefined),.,.,.,9.9,.
CCN(CC)Cc1nc2c(c(=O)[nH]1)C1(CCCCC1)Cc1ccccc1-2,1.2,29.2,-6.0,8.6,3.0
Cc1ccc(NC(=O)c2ccccc2)s1,0.9,54.8,77.0*,-9.3,-16.4
COc1cccc(Cn2c(Oc3cccc(C)c3)nc3c2c(=O)n(C)c(=O)n3C)c1,1.3,83.7*,-25.0,2.1,6.7
CCN(CC)CCNC(=O)c1cn(CC)c2ccc(S(=O)(=O)N(C)C)cc2c1=O,1.1,-3.0,4.0,-7.7,7.1
CCC1(C)Cc2c(sc3nc(NC)n(C)c(=O)c23)CO1 (centres undefined),1.4,-3.2,-2.0,2.7,35.3*
COc1ccc(C(C)C)cc1S(=O)(=O)NCc1ccccn1,1.1,4.8,-7.0,8.7,1.3
O=C(Nc1ccc(-c2cn3ccccc3n2)cc1)c1cccc(Br)c1,.,.,.,102.3*,.
CN(C)c1ccc(C2/C(=C(\O)c3ccc(F)cc3)C(=O)C(=O)N2CCCCCC(=O)O)cc1 (centres undefined),.,.,.,-0.1,.
Cc1ccc(-n2nc3cc(C)c(NC(=O)c4cccc(Br)c4)cc3n2)cc1,.,.,.,5.1,.
O=C(N/N=C/c1cn(Cc2ccccc2)c2ccccc12)C1COc2ccccc2O1 (centres undefined),.,.,.,0.0,.
Cc1ccc(C(C)C)c(OCC(=O)Nc2ccc3c(c2)nc(CN2CCCC2)n3C)c1,2*,.,-3.0,.,.
O=C(O)c1cc(NC(=O)c2ccc3c(c2)C(=O)N(CC2CCCO2)C3=O)cc(C(=O)O)c1 (centres undefined),.,.,.,0.3,.
COc1ccccc1OCC(=O)N(Cc1nc(-c2ccccc2)no1)C1CCCCC1,1.5,61.7*,-16.0,10.8,-5.5

# Compound activity: PubChem BioAssay, several laboratories
